Data published in ChEMBL document CHEMBL2396611, “Synthesis and mechanism of hypoglycemic activity of benzothiazole derivatives” (J Med Chem, 2013).
The source made the active and inactive calls. The calls are words filed in the database; no cut-off is given here.

What was measured:
L6 [1] = assay: Effect on total GLUT1 expression in rat L6 cell lysate at 25 uM after 30 mins to 5 hrs by Western blot analysis; assay type: functional, cell-based
Procedure, shortened: (§1)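 Fully differentiated L6 myotubes, preconditioned in αMEM with 23.0 mM D-glucose; insulin exposure 30 min, test exposure 5 h. Whole-cell lysates made in Tris-HCl pH 7.5 buffer with phosphatase and protease inhibitors, 40 min at 4 °C. Protein measured by Bradford, 5-60 µg per lane. Western blot probed with rabbit polyclonal anti-GLUT1 or anti-GLUT4.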

L6 [2] = assay: Effect on total GLUT4 expression in rat L6 cell lysate at 25 uM after 30 mins to 5 hrs by Western blot analysis; assay type: functional, cell-based; procedure, shortened: as §1
Cytochrome P450 2C19 = Cytochrome P450 2C19 (Homo sapiens, UniProt P33261); assay: Inhibition of CYP2C19 (unknown origin) by luminescent based assay; assay type: ADME
Cytochrome P450 2C19, sequence (P33261 whole entry): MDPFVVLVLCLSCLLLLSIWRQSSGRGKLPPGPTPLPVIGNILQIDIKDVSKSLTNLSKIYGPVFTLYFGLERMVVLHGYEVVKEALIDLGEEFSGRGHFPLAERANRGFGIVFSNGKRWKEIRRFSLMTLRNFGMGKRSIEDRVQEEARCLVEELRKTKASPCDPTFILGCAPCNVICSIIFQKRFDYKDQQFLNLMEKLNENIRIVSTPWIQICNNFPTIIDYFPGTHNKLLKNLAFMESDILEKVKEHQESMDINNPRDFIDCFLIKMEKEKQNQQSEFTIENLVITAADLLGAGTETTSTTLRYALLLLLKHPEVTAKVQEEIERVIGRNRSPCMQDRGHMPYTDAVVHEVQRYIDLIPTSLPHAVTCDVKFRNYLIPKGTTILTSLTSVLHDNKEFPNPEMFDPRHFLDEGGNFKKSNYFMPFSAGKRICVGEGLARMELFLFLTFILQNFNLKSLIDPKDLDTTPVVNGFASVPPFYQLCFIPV

Cytochrome P450 2C9 = Cytochrome P450 2C9 (Homo sapiens, UniProt P11712); assay: Inhibition of CYP2C9 (unknown origin) by luminescent based assay; assay type: ADME
Cytochrome P450 2C9, sequence (P11712 whole entry): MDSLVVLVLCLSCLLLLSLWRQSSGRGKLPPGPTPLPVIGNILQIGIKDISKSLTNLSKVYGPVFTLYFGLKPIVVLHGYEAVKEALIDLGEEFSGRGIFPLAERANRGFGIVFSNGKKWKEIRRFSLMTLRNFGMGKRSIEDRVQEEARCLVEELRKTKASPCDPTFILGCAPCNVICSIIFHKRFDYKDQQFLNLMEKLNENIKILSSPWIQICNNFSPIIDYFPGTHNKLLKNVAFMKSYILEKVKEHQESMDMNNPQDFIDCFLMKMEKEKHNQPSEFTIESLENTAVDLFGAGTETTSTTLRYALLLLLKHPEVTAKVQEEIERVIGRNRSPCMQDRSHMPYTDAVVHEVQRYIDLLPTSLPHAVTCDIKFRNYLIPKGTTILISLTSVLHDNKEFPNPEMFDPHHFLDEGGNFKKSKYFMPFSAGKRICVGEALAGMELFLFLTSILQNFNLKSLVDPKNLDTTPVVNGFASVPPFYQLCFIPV

Cytochrome P450 1A2 = target: T1, Cytochrome P450 1A2 (Homo sapiens, UniProt P05177); assay: Inhibition of CYP1A2 (unknown origin) by luminescent based assay; assay type: ADME
T1 sequence (P05177 whole entry): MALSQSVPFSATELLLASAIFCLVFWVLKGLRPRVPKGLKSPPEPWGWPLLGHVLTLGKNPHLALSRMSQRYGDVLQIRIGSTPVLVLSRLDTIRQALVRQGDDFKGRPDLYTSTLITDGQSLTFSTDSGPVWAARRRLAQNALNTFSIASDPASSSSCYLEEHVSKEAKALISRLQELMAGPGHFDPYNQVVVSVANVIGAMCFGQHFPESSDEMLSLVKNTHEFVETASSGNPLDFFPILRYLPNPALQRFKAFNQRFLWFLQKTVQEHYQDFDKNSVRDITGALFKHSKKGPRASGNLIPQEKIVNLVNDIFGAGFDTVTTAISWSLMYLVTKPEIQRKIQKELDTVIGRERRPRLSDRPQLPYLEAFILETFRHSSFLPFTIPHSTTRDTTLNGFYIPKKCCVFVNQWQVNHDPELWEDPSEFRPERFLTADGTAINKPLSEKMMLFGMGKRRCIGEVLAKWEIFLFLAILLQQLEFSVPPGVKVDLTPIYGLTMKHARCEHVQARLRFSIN

[3] = Half life in BALB/c mouse liver microsomes at 2 uM; assay type: ADME, Microsome
Mus musculus [4] = assay: Antidiabetic activity in KKAy mouse assessed as reduction of blood glucose level at 30 to 75 mg/kg, sc bid for 4 days; assay type: functional, organism-based
Procedure, shortened: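 Hyperglycemic KKAy mice injected s.c. twice daily for 4 days with compound at 30 or 75 mg/kg suspended in sesame oil; controls received sesame oil (150 µl). Blood glucose measured at the indicated times, with day-zero levels taken as 100%. n=10 per group, mean ± SEM, compared with oil-treated group.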

Mus musculus [5] = assay: Antidiabetic activity in po dosed KKAy mouse assessed as reduction of blood glucose level; assay type: functional, organism-based
[6] = target: 5'-AMP-activated protein kinase catalytic subunit alpha-2 (Homo sapiens) (UniProt P54646); assay: Activation of human recombinant AMPK at 20 uM after 30 mins relative to control
5'-AMP-activated protein kinase catalytic subunit alpha-2 (Homo sapiens), sequence (P54646 whole entry, looked up): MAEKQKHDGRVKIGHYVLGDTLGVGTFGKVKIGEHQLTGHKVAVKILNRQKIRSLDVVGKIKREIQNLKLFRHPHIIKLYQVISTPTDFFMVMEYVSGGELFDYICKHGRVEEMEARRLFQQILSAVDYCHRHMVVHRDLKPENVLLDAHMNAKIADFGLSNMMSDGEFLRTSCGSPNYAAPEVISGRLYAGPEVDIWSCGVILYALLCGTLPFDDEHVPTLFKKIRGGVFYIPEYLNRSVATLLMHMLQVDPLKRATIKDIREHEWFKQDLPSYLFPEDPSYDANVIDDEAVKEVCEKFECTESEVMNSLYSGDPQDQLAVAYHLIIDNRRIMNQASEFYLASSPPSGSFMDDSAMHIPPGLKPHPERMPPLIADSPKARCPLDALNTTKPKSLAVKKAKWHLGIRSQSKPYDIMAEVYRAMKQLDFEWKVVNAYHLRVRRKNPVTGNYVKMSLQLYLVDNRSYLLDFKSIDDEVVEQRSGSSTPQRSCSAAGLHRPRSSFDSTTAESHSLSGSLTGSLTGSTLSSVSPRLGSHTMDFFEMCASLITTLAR
Procedure, shortened: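 Recombinant human full-length AMPK assayed with a commercial luminescent kit. Compound at 20 μM or DMSO vehicle (1% v/v) added to the reaction mix for 30 min at ambient temperature. Activity read by luminometer against a calibration curve; basal activity with DMSO set as 100%.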

[7] = target: 5'-AMP-activated protein kinase catalytic subunit alpha-2 (Rattus norvegicus) (UniProt Q09137); assay: Activation of AMPK in rat L6 cells assessed as increase of [3H]dGlc uptake after 5 hrs in presence of PI3K inhibitor wortmannin; assay type: cell-based
5'-AMP-activated protein kinase catalytic subunit alpha-2 (Rattus norvegicus), sequence (Q09137 whole entry): as the sequence (P54646 whole entry, looked up) above, with M114V, H150Q, V241I, S348T, S355M, F502V, T505S, S509N, V528A, T549A counted along it
Procedure, shortened: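 Myotubes treated with compound, insulin or vehicle in the absence or presence of 100 nM wortmannin or 100 nM Akt/PKB inhibitor, each added 30 min before compound or insulin. Compound C 5 μM was added 5 h before the uptake assay. Rate then measured by the standard 5-min [3H]dGlc uptake assay.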

[8] = target: 5'-AMP-activated protein kinase catalytic subunit alpha-2 (Rattus norvegicus) (UniProt Q09137); assay: Activation of AMPK in rat L6 cells assessed as ACC phosphorylation at Ser79 at 4 mM after 30 mins by Western blot analysis relative to control; assay type: cell-based
Procedure, shortened: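 Fully differentiated L6 myotubes, preincubated 3 h with or without 5 μM Compound C. Test agents: compound at 25 μM for 3 h, sorbitol 250 mM for 40 min, AICAR 4 mM for 30 min. Whole-cell lysates probed by Western blot for pSer79-ACC, ACC, pThr642-AS-160, AS-160 and α-tubulin; band densities summarized, n=3, vs respective controls.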

[9] = target: 5'-AMP-activated protein kinase catalytic subunit alpha-2 (Rattus norvegicus) (UniProt Q09137); assay: Activation of AMPK in rat L6 cells assessed as increase of [3H]dGlc uptake at 25 uM after 5 hrs in presence of insulin; assay type: cell-based
Procedure, shortened: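 Myotubes in serum-free αMEM with 0.5% BSA and 23.0 mM D-glucose for 9 h. Compound 25 μM or DMSO (0.1% v/v) given for the last 5 h; insulin 100 nM for the last 20 min. [3H]dGlc uptake read as 5-min PBS pulse with 0.1 mmol/L dGlc; basal rate taken as 100%.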

L6 [10] = assay: Activation of AMPKalpha in rat L6 cells assessed as phosphorylation at Thr172 at 150 uM after 4 hrs by Western blot analysis; assay type: cell-based
Procedure, shortened: (§2)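 L6 myotubes treated 4 h with increasing compound concentrations (5 to 150 μM) or DMSO. Whole-cell lysates immunoblotted for pThr172-AMPKα, AMPKα and α-tubulin; phosphorylation expressed relative to DMSO-treated control.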

[11] = target: 5'-AMP-activated protein kinase catalytic subunit alpha-2 (Rattus norvegicus) (UniProt Q09137); assay: Activation of AMPK in rat L6 cells assessed as increase of [3H]dGlc uptake at 25 uM after 5 hrs relative to control; assay type: cell-based
Procedure, shortened: (§3)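 Fully differentiated L6 myotubes preincubated 24 h in αMEM with 2% FCS and 23.0 mmol/L D-glucose, then 4 h serum-free with 0.5% BSA. Compound or DMSO vehicle given for the indicated times or concentrations. Uptake read after 5 min at room temperature in PBS pH 7.4 with 0.1 mmol/L dGlc and 1.3 μCi/mL [3H]dGlc, by scintillation of SDS lysates. Zero-time basal rate set as 100%; n=6.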

L6 [12] = assay: Activation of AMPKalpha in rat L6 cells assessed as phosphorylation at Thr172 at 100 uM after 4 hrs by Western blot analysis relative to control; assay type: cell-based; procedure, shortened: as §2
L6 [13] = assay: Activation of AMPKalpha in rat L6 cells assessed as phosphorylation at Thr172 at 15 uM after 4 hrs by Western blot analysis relative to control; assay type: cell-based; procedure, shortened: as §2
L6 [14] = assay: Activation of AMPKalpha in rat L6 cells assessed as phosphorylation at Thr172 at 10 uM after 4 hrs by Western blot analysis relative to control; assay type: cell-based; procedure, shortened: as §2
L6 [15] = assay: Activation of AMPKalpha in rat L6 cells assessed as phosphorylation at Thr172 at 5 uM after 4 hrs by Western blot analysis relative to control; assay type: cell-based; procedure, shortened: as §2
[16] = target: 5'-AMP-activated protein kinase catalytic subunit alpha-2 (Rattus norvegicus) (UniProt Q09137); assay: Activation of AMPK in rat L6 cells assessed as increase of [3H]dGlc uptake after 5 hrs; assay type: cell-based; procedure, shortened: as §3

- inhibition (INH) (Cytochrome P450 2C19): Not Active
- inhibition (INH) (Cytochrome P450 2C9): Not Active
- inhibition (INH) (Cytochrome P450 1A2): Not Active
- half-life at 2 µM [3]: 2.4 min
- fold change (FC) [6]: 4.3
- Activity [7]: Active
- fold change (FC) [8]: 3.63
- Activity [9]: Active
- Activity [11]: Active
- Activity [16]: Dose-dependent effect
Structure (SMILES): CCOc1ccc2nc(SCc3nc4ccccc4s3)sc2c1
- Activity (L6 [1]): inactive
- Activity (L6 [2]): inactive
- Activity (Mus musculus [4]): Active
- Activity (Mus musculus [5]): inactive
- fold change (FC) (L6 [10]): 7.6
- fold change (FC) (L6 [12]): 5.2
- fold change (FC) (L6 [13]): 5.5
- fold change (FC) (L6 [14]): 4.7
- fold change (FC) (L6 [15]): 2
